For data set [1], the system named is HK-2. Briefly: Effect on morphological changes in human HK2 cells at 1 uM measured after 36 hrs. Format: ADME, cell-based. The note with it: hk-2, 36 h.
Data set [2] has as its system HK-2. In words: Inhibition of TGFbeta1-induced epithelial-mesenchymal transition in human HK2 cells assessed as reversal of spindle-like morphology measured after 36 hrs. Format: functional, cell-based. In a few lines: (§1)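 HK-2 cells kept in RPMI 1640 with 2 mg/mL NaHCO3, 10% FBS and 10 mM HEPES, then seeded at 6000 (96-well) or 40 000 (12-well) cells/well. Treated in serum-free medium with TGF-β1 (5 ng/mL), with or without test agent, for 36 h. Morphology scored as cell length/width ratio (n = 40). Run twice, each in duplicate.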

The test system of data set [3] is HK-2. In words: Inhibition of TGFbeta1-induced epithelial-mesenchymal transition in human HK2 cells assessed as reduction in alpha-SMA expression measured after 36 hrs by Western blot analysis. In kind it is functional, cell-based.
In data set [4] the test system is HK-2. Briefly: Inhibition of TGFbeta1-induced epithelial-mesenchymal transition in human HK2 cells assessed as reduction in fibronectin release measured after 36 hrs by ELISA. In kind it is functional, cell-based. In general terms: ELISA stands for enzyme-linked immunosorbent assay.
In data set [5] the test system is HK-2. In words: Effect on basal alpha-SMA expression in human HK2 cells at 1 uM after 36 hrs by Western blot analysis. In kind it is ADME, cell-based. The conditions noted are these: hk-2, 36 h. In general terms: Immunoblotting shows a protein as a band on a membrane.
Data set [6] has as its system HK-2. In words: Inhibition of TGFbeta1-induced epithelial-mesenchymal transition in human HK2 cells assessed as reversal of spindle-like morphology at 30 uM measured after 36 hrs. Format: functional, cell-based. The method, boiled down:
as §1

Data set [7] relates to HK-2. In words: Inhibition of TGFbeta1-induced epithelial-mesenchymal transition in human HK2 cells assessed as reduction in alpha-SMA expression at 30 uM measured after 36 hrs by Western blot analysis. In kind it is functional, cell-based.
Data set [8] has as its target T1, Short transient receptor potential channel 6 (Mus musculus, UniProt Q61143).
T1 sequence (Q61143 whole entry): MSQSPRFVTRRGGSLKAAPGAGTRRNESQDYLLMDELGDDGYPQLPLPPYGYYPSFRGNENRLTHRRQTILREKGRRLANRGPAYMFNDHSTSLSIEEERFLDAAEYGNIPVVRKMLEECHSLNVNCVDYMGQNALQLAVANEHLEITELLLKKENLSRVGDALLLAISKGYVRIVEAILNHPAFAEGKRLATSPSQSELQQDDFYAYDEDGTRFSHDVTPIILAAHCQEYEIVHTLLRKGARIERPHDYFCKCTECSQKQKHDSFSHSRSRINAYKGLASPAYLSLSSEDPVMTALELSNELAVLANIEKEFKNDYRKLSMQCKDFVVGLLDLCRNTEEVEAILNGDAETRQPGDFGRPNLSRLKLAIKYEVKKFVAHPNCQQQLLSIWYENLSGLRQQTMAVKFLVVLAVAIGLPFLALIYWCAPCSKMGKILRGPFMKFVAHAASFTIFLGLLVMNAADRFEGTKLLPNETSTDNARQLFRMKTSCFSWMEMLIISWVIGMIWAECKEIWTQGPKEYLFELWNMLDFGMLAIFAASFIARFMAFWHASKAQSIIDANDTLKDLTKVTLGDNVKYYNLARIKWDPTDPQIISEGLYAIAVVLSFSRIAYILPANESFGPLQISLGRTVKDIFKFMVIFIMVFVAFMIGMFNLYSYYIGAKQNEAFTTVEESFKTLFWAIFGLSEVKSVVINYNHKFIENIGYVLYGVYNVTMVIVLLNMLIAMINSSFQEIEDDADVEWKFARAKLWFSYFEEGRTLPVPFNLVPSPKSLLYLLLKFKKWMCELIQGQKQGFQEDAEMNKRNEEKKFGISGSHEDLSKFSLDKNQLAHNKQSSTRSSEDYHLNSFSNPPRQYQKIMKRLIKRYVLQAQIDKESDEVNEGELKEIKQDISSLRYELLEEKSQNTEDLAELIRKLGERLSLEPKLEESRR
Briefly: Inhibition of mouse TRPC6 expressed in HEK293 cells assessed as reduction in M085-induced intracellular calcium flux pretreated for 5 mins followed by M085 addition measured after 300 secs by Fluo-8AM dye based FLIPR assay. Format: cell-based. In a few lines:
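HEK-293 cells stably expressing mouse TRPC6, on poly-D-lysine plates (~20 000 cells/well), cultured 6 h. Loaded with 4 μM Fluo-8/AM for 45 min, washed. FLIPR read: baseline 30 s, then compound or vehicle 5 min, then M085 (1 μM). Signal expressed as F/F0; AUC over 300 s after M085 used for concentration–response. Twice, each in triplicate.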
Background: A change in cytosolic calcium serves as a functional read-out for many receptors and channels.

The subject of data set [9] is HK-2. In words: Inhibition of TGFbeta1-induced epithelial-mesenchymal transition in human HK2 cells assessed as reduction in fibronectin release at 30 uM measured after 36 hrs by ELISA. Format: functional, cell-based.

Active and inactive are the calls of the source. No cut-off for these calls is given here.

Take `Cl.Cl.N#Cc1ccc(O[C@@H]2c3ccccc3C[C@H]2N2CCC[C@@H](N)C2)c(Cl)c1`: the Activity result in data set [1] and in data set [5] was “Non-Toxic” in each case. Besides, the inhibition entry in data set [2], in data set [3] and in data set [4] was “Dose-dependent effect” each time.
As a reminder, the IC50 is the concentration that gives 50% inhibition. Turning to `N#C/C(=C\CO)CO[C@@H]1O[C@H](COC(=O)c2ccc(O)cc2)[C@@H](O)[C@H](O)[C@H]1O`, the inhibition entry in data set [6], in [7] and in data set [9] was “Active” each time. In addition, the IC50 in [8] worked out at 24.5 µM.
In the case of `COc1cc(C(=O)OC[C@H]2O[C@@H](OC/C(C#N)=C/CO)[C@H](O)[C@@H](O)[C@@H]2O)ccc1O`, the inhibition result in data set [6], in [7] and in [9] was “Active” each time. Also, the IC50 in [8] is 25.6 µM.

Values taken from ChEMBL document CHEMBL4251667, “Ribemansides A and B, TRPC6 Inhibitors from Ribes manshuricum That Suppress TGF-β1-Induced Fibrogenesis in HK-2 Cells” (J Nat Prod, 2018).
